Granule exo inh = lytic granule exocytosis inhibition. TALL-104 LAMP-1 surface exposure, flow cytometry; cells stimulated with thapsigargin and PMA. inhibition, % at 10 µM. 360,000 compounds, 0.66% hits. AID 651702;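 active = inhibition above about 55%, limit read from the data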
PfG6PD inh = PfG6PD (Plasmodium falciparum) enzyme inhibition; PfGluPho enzyme, NADPH resazurin-diaphorase fluorescence; inhibition, % at 20 µM; 350,000 compounds, 0.78% hits;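 active = inhibition reaching at least a set limit at 20 µM in the primary screen, cut at about 59% in these data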;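 note: 0% = DMSO wells with substrate and 100% = DMSO wells lacking glucose-6-phosphate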
HKDC1 inhibitor = inhibitors of human hexokinase HKDC1. recombinant HKDC1, G6PDH/diaphorase resazurin coupled fluorescence. inhibition, % at 20 µM. 340,000 compounds, 0.16% hits. AID 493160;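 active = inhibition above about 35% when tested at 20 µM, limit read from the data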;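 note: plate controls were DMSO wells with enzyme for no effect and DMSO wells lacking enzyme for full effect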
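Test system: Recombinant HKDC1 (HK5) hexokinase enzyme, produced in-house | Input: HKDC1 at 5 µg/mL | Buffer or medium: Tris pH 8.0 buffer with MgCl2, Tween-20, BSA, BME | Schedule: 90 min reaction incubation at room temperature, dark | Technique: Resazurin-to-resorufin fluorescence via G6PDH and diaphorase coupling, 525/613 nm | Controls: DMSO wells with and without enzyme mix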
ABHD5 PLIN5 PPI = blocks binding of human ABHD5 to perilipin-5; Split G. princeps luciferase complementation, luminescence, 4 h; inhibition, % at 4 µM; 360,000 compounds, 0.78% hits; AID 602281;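 active = inhibition above the mean inhibition across every tested compound plus 3 SD, cut at about 22% in these data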;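 note: 0% = DMSO only wells and the 100% control is not disclosed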
ABHD5-PLIN5 conf = ABHD5-PLIN5 interaction inhibition, confirmed; inhibition, % at 4 µM; biochemical ABHD5-PLIN5 interaction, luminescence; shares compounds with ABHD5 PLIN5 PPI; 2,200 compounds, 67% hits; in the data active = inhibition above about 23%;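 note: 0% = DMSO vehicle wells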
HNF4 counter = counter-screen for ABHD5-PLIN5 inhibitors: HNF4 split-luciferase; shares compounds with ABHD5 PLIN5 PPI; HNF4 dimerization, luminescence, biochemical; inhibition, % at 4 µM; 2,200 compounds, 77% hits;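 active = mean inhibition across replicate wells exceeding the computed hit threshold, cut at about 13% in these data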;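 note: light from luciferase halves that rejoin when HNF4 fusion proteins dimerize; 0% = DMSO only wells and the 100% control is not given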
Target sequence (P41235 whole entry, looked up, the tested form may be a part): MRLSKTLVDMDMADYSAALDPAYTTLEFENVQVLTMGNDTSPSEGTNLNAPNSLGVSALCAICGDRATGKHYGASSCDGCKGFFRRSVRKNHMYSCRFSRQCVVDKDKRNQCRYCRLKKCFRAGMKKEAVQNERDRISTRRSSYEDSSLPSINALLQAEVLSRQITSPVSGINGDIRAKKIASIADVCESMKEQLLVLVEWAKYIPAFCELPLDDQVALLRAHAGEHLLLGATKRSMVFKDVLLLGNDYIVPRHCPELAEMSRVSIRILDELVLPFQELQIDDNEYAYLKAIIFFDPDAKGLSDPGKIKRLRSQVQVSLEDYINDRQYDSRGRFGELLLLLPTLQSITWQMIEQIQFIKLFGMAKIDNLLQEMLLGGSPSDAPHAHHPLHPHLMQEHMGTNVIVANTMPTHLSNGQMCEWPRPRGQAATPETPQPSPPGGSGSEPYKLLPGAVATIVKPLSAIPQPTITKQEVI
* = called active by the depositor; ? = inconclusive; . = not tested or not shown. This is a sample that favours compounds with a hit; in the whole collection about 2.2% have one here.

SMILES	Granule exo inh	PfG6PD inh	HKDC1 inhibitor	ABHD5 PLIN5 PPI	ABHD5-PLIN5 conf	HNF4 counter
O=C(NC1=NCCS1)C1Cc2ccccc2CN1C(=O)c1ccccc1 (stereo not given)	3	28	2	-3	.	.
COc1cc(OC)c(OC)cc1/C=C1\CCC/C(=C\c2cc(OC)c(OC)cc2OC)C1=O	33	16	5	7	.	.
COc1cc(C)c(COc2ncnc3ccccc23)cc1OC	-10	-6	-4	-10	.	.
CCOc1cc(/C=C2\COc3ccccc3C2=O)ccc1OCC(=O)N(C)C	-10	-2	12	61*	77*	69*
CC1(C)CC(C(CC(=O)N2CCCC2)Cc2ccccc2)CCO1 (stereo not given)	-2	-6	-6	1	.	.
C=CCn1c(CSc2ccccc2[N+](=O)[O-])n[nH]c1=S	-16	44	20	-17	.	.
Clc1cccc2c1Sc1ccccc1CC2N1CCNCC1 (stereo not given)	?	37	-6	31*	21	1
CCOc1ccc(-n2c(N)c(C(=O)N3CCN(C)CC3)sc2=S)cc1	4	1	-4	-3	.	.
CC(=NNC(=S)N1CC2CCC(CC2)C1)c1ccccn1	1	22	.	-9	.	.
CCOC(=O)C(C(=O)OCC)C(Nc1ccc(Br)cc1)c1ccccc1 (stereo not given)	6	0	12	26*	11	52*
CCOc1ccc2nc(Cl)c(/C=C/C(=O)c3ccco3)cc2c1	9	12	19	34*	93*	92*
COc1cc(/C=C/C(=O)c2c(O)ccc3c(C)cc(=O)oc23)ccc1O	-6	12	4	51*	61*	64*
CC1(C)COC(/C=C/c2cccc([N+](=O)[O-])c2)=N1	0	-2	11	29*	46*	49*
C=C1C(=O)OC2CC1C(O)CC(C)=CCCC(C)=CC(O)CC2C (stereo not given)	12	14	5	55*	81*	61*
CN(C)C(=O)COc1ccc(C(=O)/C=C/c2cccnc2)cc1	4	17	-2	28*	52*	46*
Cc1nc2ccccc2c(N)c1C(=O)/C=C/c1ccccc1	32	-7	14	34*	41*	37*
COc1cccc(CSc2nnc(CSc3nc4nc(C)cc(C)n4n3)s2)c1	-19	27	34	5	.	.
Cc1ccccc1C(=O)N/N=C/c1ccc([N+](=O)[O-])s1	1	35	10	-7	.	.
CCn1c(SCC(=O)Nc2ccc(NC(=O)c3ccco3)c(OC)c2)nc2ccccc2c1=O	0	3	-9	3	.	.
O=C(COC(=O)c1ccc(OC(F)F)cc1)NCCC1=CCCCC1	-3	2	-1	-2	.	.
O=C1/C(=C/c2ccncc2)Cc2ccccc21	0	-1	6	17	.	.
O=C(C[C@@H]1C=C[C@H](NS(=O)(=O)c2ccccc2F)[C@@H](CO)O1)NCCCN1CCOCC1	4	.	.	0	.	.
COc1ccc(/C=C2/SC(=S)N(NS(=O)(=O)c3ccccc3)C2=O)cc1	34	-1	7	2	.	.
O=C(Nc1ccc(Cl)cc1F)C1CCN(S(=O)(=O)c2cccc3nonc23)CC1	7	-8	-6	-3	.	.
COc1ccc2cc(C(=O)N(C)CC(=O)Nc3ccccc3Br)ccc2c1	2	0	-2	-3	.	.
SMILES	Granule exo inh	PfG6PD inh	HKDC1 inhibitor	ABHD5 PLIN5 PPI	ABHD5-PLIN5 conf	HNF4 counter
O=C(Cc1ccccc1F)Nc1cc(S(=O)(=O)N2CCCC2)ccc1Cl	2	-3	-6	2	.	.
CC1(C)CC(=O)C2=C(C1)N(CC1CCCO1)C(=O)NC2(C(F)(F)F)C(F)(F)F (stereo not given)	4	4	-10	1	.	.
CN(C)CCCN(C(=O)c1ccc(S(=O)(=O)N(C)C)cc1)c1nc2cc3c(cc2s1)OCO3	2	6	-4	4	.	.
Cc1scc(C(=O)NCc2ccco2)c1-c1ccccc1	-8	-6	17	28*	23*	22*
Cc1ccc(-n2nc(-c3ccco3)cc2C(=O)O)c(C)c1	1	8	8	31*	23*	27*
CCc1ccc(C(=O)NNC(=O)c2cccc(N3C(=O)CCC3=O)c2)cc1	1	8	-5	-4	.	.
CCOC(=O)C1(Cc2cccc(OC)c2)CCN(C/C=C/c2ccc(OC)cc2)CC1	23	31	3	-2	.	.
COc1cccc(C2CC(c3ccccc3Cl)Nc3nc(N)nn32)c1 (stereo not given)	-1	-15	-2	23*	7	2
Cc1cccn2c(=O)c3cc(C#N)c(=NC(=O)c4ccco4)n(Cc4ccco4)c3nc12	1	11	4	39*	23*	54*
O=C1COc2ccc(-c3n[nH]c(=O)c4ccccc34)cc2N1	-3	-1	-4	-3	.	.
C(=C\c1ccccc1)/CSc1nnc(-c2ccccn2)n1Cc1ccco1	41	0	-3	34*	21	44*
O=c1[nH]c(/C=C\c2ccccc2F)nc(O)c1[N+](=O)[O-]	-7	-1	7	33*	55*	43*
Cc1ccc2nc3cc([N+](=O)[O-])cc([N+](=O)[O-])c3cc2c1	63*	6	28	39*	89*	47*
Cc1ccc(O)c(C(=O)/C=C/c2ccc3c(c2)OCCCO3)c1	-13	-8	16	32*	66*	45*
CCOc1cc(CNc2ccc3c(c2)CCC3)ccc1O	-1	13	2	-3	.	.
CCC1(c2ccccc2)NC(=O)N(CC(=O)N2CC(=O)Nc3ccccc32)C1=O (stereo not given)	-3	-21	-5	6	.	.
O=C1/C(=C/c2cccc([N+](=O)[O-])c2)CCc2ccccc21	2	-2	20	37*	56*	46*
CC1(C(=O)Nc2nc3ccccc3s2)CC1(Br)Br (stereo not given)	-16	-2	11	0	.	.
CCOc1ccccc1NC(=O)CCCn1cc([N+](=O)[O-])cn1	5	29	-5	-2	.	.
Cc1ccc(C(=O)/C=C/c2ccc(Br)cc2)o1	0	0	18	53*	85*	61*
Cc1cc(S(=O)(=O)N2CCCOC2CNC(=O)C(=O)NCc2cccs2)ccc1F (stereo not given)	-1	4	-1	-2	.	.
COC(=O)c1cc2nc(-c3ccccc3)cc(C)n2n1	0	23	-3	0	.	.
COc1ccc(NC(=O)Cc2ccc(Cl)c(Cl)c2)cn1	0	-10	-6	5	.	.
COc1ccc(C(C(=O)NC2CCCCC2)n2c(=O)c(-c3ccco3)nc3ccccc32)cc1 (stereo not given)	-2	.	.	66*	85*	30*
O=C(CS(=O)(=O)c1c[nH]c2ccccc12)Nc1ccc(F)cc1	15	11	-4	0	.	.
